The text below walks through data of PubChem BioAssay AID624018 (Broad Institute, 2012).

Activity calls are given as the source filed them.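 How the source made its calls: active means fitted curve reaches a 35% signal drop at a concentration no higher than twice the top valid dose, in duplicate at both wavelengths; inactive means the rest, including activity in the opposite direction.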

Test system in one test: not listed separately
Briefly: P. aeruginosa growth delay under iron chelation, dose response, absorbance 405 nm, dry powder (AID 624018). The following applies: P. aeruginosa growth with EDDHA, absorbance 405 nm, 24-30 h; at 16 µM (top of the series). In outline: (§1)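 Assay system: P. aeruginosa ATCC 15692 cells. Doses: 3-fold compound dilution series. Timing: 24-30 h exposure at 37 °C. Signal: absorbance at 405 nm reflecting pyoverdine production.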
For `Cc1ccc(C(C#N)c2ccccc2OC(F)(F)F)nc1C#N` (stereo unspecified), the activity change, negative = inhibition was -20.9% (inactive).

The test is the same for the next values; noted with them: P. aeruginosa growth with EDDHA, absorbance 405 nm, 24-30 h; at 50 µM (top of the series).
As to `N#Cc1cccc(C(C#N)c2ccc(Cl)cc2)n1` (stereo unspecified), the activity change, negative = inhibition is -11.9% (inactive).
Still for that read-out and setting: the value for `N#CC(CC1CC1)c1ccc(Cl)cc1` (stereo unspecified) was -14.4% (inactive); that for `CCCCC(C#N)c1ccccc1OC(F)(F)F` (stereo unspecified) was -4.38% (inactive).
For the molecule `N#Cc1cccc(C(C#N)c2ccc(Cl)cc2F)n1` (stereo unspecified), the activity change, negative = inhibition was -14.6% (inactive).
On the same count and under the same terms, as for `N#CC(c1ccc(C(F)(F)F)cc1)c1ccc(C(F)(F)F)c(Cl)n1` (stereo unspecified), the figure is -6.74% (inactive); as for `N#CC(c1ccc(C(F)(F)F)c(Cl)n1)c1ccc(Cl)cc1Cl` (stereo unspecified), 4.93% (inactive).
Same read-out and setting: the value for `CCCC(C#N)c1ccc(Cl)cc1` (stereo unspecified) was -12.6% (inactive); that for `N#Cc1cccc(C(C#N)c2ccccc2OC(F)(F)F)n1` (stereo unspecified) was -10.3% (inactive); that for `N#CC(c1ccc(Cl)cc1)c1ccc(C(F)(F)F)c(Cl)n1` (stereo unspecified) was 11.9% (inactive).
The same measure, in the same setting: the value for `N#CC(c1ccc(C(F)(F)F)cc1)c1cccc(Cl)n1` (stereo unspecified) was -8.88% (inactive).
Take `N#CC(c1ccc(Cl)cc1)c1ccc(C(F)(F)F)cn1` (stereo unspecified): the activity change, negative = inhibition is 4.01% (inactive).
The same measure, in the same setting: the value for `N#CC(c1ccc(C(F)(F)F)cc1)c1cccc(C(F)(F)F)n1` (stereo unspecified) was -4.57% (inactive); that for `N#CC(c1ccc(C(F)(F)F)c(Cl)n1)c1ccccc1OC(F)(F)F` (stereo unspecified) was -8.72% (inactive); that for `CCCCC(C#N)c1ccc(Cl)cc1F` (stereo unspecified) was -1.21% (inactive).
Same read-out and setting: the value for `N#CC(c1cccc(Cl)n1)c1ccccc1OC(F)(F)F` (stereo unspecified) was -14.6% (inactive).
As to `CCCCC(C#N)c1ccc(Cl)cc1` (stereo unspecified), the activity change, negative = inhibition is -4.2% (inactive).
Consider `Cc1ccc(C(C#N)c2ccc(Cl)cc2)nc1` (stereo unspecified), for which the activity change, negative = inhibition is -8.79% (inactive).
For the molecule `CCCCC(C#N)c1ccc(C(F)(F)F)cc1` (stereo unspecified), the activity change, negative = inhibition was -6.7% (inactive).
The same measure, in the same setting: the value for `N#CC(c1cccc(C(F)(F)F)n1)c1ccccc1OC(F)(F)F` (stereo unspecified) was -7.42% (inactive); that for `N#Cc1ccc(C(C#N)c2ccc(Cl)cc2Cl)nc1` (stereo unspecified) was 1.04% (inactive).
In the case of `CCCCC(C#N)c1ccc(Cl)cc1Cl` (stereo unspecified), the activity change, negative = inhibition was -10.8% (inactive).
Same read-out and setting: the value for `N#CC(c1cccc(Cl)n1)c1ccc(Cl)cc1Cl` (stereo unspecified) was -22.8% (inactive); that for `N#CC(c1ccc(F)cc1)c1ccc(C(F)(F)F)c(Cl)n1` (stereo unspecified) was -5.95% (inactive); that for `CCCCC(C#N)c1ccc(F)cc1` (stereo unspecified) was -10.3% (inactive).
Still for that read-out and setting: the value for `Cc1ccc(C(C#N)c2ccc(Cl)cc2)nc1C#N` (stereo unspecified) was -4.08% (inactive).
Still for that read-out and setting: the value for `N#CC(c1ccc(Cl)cc1Cl)c1ncccc1Cl` (stereo unspecified) was 2.07% (inactive); that for `N#Cc1ccc(C(C#N)c2ccc(Cl)cc2)nc1` (stereo unspecified) was -10.4% (inactive).
Consider `Cc1ccc(C(C#N)c2ccc(F)cc2)nc1C#N` (stereo unspecified), for which the activity change, negative = inhibition is -6.49% (inactive).
With `N#Cc1cccc(C(C#N)c2ccc(Cl)cc2Cl)n1` (stereo unspecified), the activity change, negative = inhibition is -3.73% (inactive).
Same read-out and setting: as for `Cc1cccc(C(C#N)c2ccc(Cl)cc2)n1` (stereo unspecified), the figure is -2.34% (inactive); as for `CC(C#N)(c1ccc(Cl)cc1)c1ccc(C(F)(F)F)cn1` (stereo unspecified), -3.75% (inactive).

The next test has as its system P. aeruginosa growth with EDDHA, absorbance 405 nm, 24-30 h. The description is as above.
Conditions: not given
In outline:
as §1
With `N#CC(c1ccc(Cl)cc1)c1ncccc1Cl` (stereo unspecified), the AC35 was 12.6 µM.
The same measure, in the same setting: as for `N#CC(c1ccc(F)cc1)c1cccc(C(F)(F)F)n1` (stereo unspecified), the figure is 37.6 µM; as for `N#CC(c1ccc(Cl)cc1)c1cccc(C(F)(F)F)n1` (stereo unspecified), 19.5 µM; as for `N#CC(c1cccc(C(F)(F)F)n1)c1ccc(Cl)cc1F` (stereo unspecified), 22.7 µM.
